Results as given in ChEMBL document CHEMBL4406800, “Discovery of Potent Protease-Activated Receptor 4 Antagonists with in Vivo Antithrombotic Efficacy” (J Med Chem, 2019).

How the values were obtained:
[1] = Stability in rat liver microsomes assessed as parent compound remaining measured after 10 mins; assay type: ADME, Microsome; details: read-out: Stability
[2] = Stability in human liver microsomes assessed as parent compound remaining measured after 10 mins; assay type: ADME, Microsome; details: for remaining at 10 min: liver microsomes, read-out: Stability; for Stability: microsomes, 10 min
[3] = target: T1, Proteinase-activated receptor 4 (Homo sapiens, UniProt Q96RI0); test: Antagonist activity at full-length human PAR4 expressed in HEK293 cells assessed as inhibition of AYPGKF-induced intracellular calcium mobilization preincubated for 30 mins followed by AYPGKF addition and measured by calcium indicator-based FLIPR assay; assay type: functional, cell-based
T1 sequence (Q96RI0 whole entry): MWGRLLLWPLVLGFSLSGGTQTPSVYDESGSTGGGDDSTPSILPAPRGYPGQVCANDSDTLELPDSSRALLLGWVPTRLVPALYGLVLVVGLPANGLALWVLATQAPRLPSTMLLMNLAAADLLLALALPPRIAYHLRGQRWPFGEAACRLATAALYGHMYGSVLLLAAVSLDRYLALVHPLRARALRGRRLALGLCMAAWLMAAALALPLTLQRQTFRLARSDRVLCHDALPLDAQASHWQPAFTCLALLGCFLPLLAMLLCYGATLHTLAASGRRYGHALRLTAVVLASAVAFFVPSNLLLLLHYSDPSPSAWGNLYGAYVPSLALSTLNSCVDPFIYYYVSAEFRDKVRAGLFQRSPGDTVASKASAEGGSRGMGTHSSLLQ

[4] = Oral bioavailability in rat at 2 mg/kg; assay type: ADME, organism-based; details: in vivo
Outline: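 Rat dosing: iv 0.5 mpk as a 10 min infusion in 25/75 propylene glycol/PEG400 at 2 ml/kg. po 2 mpk in 5/5/90 EtOH/TPGS/PEG300 at 5 mL/kg.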

[5] = Half life in human liver microsomes; assay type: ADME, Microsome; details: for t1/2: microsomes
[6] = Clearance in rat at 2 mg/kg, po or 0.5 mg/kg, iv administered as infusion for 10 mins; assay type: ADME, organism-based; details: in vivo
[7] = Half life in rat at 2 mg/kg, po or 0.5 mg/kg, iv administered as infusion for 10 mins; assay type: ADME, organism-based; details: in vivo
[8] = Half life in rat liver microsomes; assay type: ADME, Microsome

Compound | remaining at 10 min [1] [%] | remaining at 10 min [2] [%] | IC50 [3] [nM] | other results
COc1cccc(COc2cc(OC)cc3oc(-c4cn5nc(OC)sc5n4)cc23)c1 | 34 | 69 | 9.4 | –
COc1ccc2cc(-c3cn4nc(OC)sc4n3)oc2c1 | 55 | 57 | – | –
COc1cc(OCc2ccccc2C)c2cc(-c3cn4nc(OC)sc4n3)oc2c1 | 46 | 90 | 1.6 | –
Cc1nn2cc(-c3cc4ccccc4o3)nc2s1 | 4 | 20 | 37 | –
COc1cc(OCc2cccc(Cl)c2)c2cc(-c3cn4nc(OC)sc4n3)oc2c1 | 79 | 82 | 3.3 | –
COc1cc(OCCOCc2ccccc2)c2cc(-c3cn4nc(OC)sc4n3)oc2c1 | 25 | 75 | 1.8 | –
COc1cc(OCc2cccc(Oc3ccccc3)c2)c2cc(-c3cn4nc(OC)sc4n3)oc2c1 | 42 | 86 | 1.2 | –
CS(=O)(=O)c1nn2cc(-c3cc4ccccc4o3)nc2s1 | – | – | 820 | –
c1ccc2oc(-c3cn4nc(C5CC5)sc4n3)cc2c1 | 53 | 62 | 530 | –
COc1cc(OCc2cccc(C#N)c2)c2cc(-c3cn4nc(OC)sc4n3)oc2c1 | – | 100 | 0.98 | –
CNc1nn2cc(-c3cc4ccccc4o3)nc2s1 | 2 | 65 | 110 | –
COc1nn2cc(-c3cc4ccc(OCc5ccccc5)cc4o3)nc2s1 | 68 | 94 | – | –
c1ccc(Sc2nn3cc(-c4cc5ccccc5o4)nc3s2)cc1 | – | – | 1900 | –
COc1cc(OCc2cccc(CO)c2)c2cc(-c3cn4nc(OC)sc4n3)oc2c1 | – | – | 27 | –
COc1nn2cc(-c3cc4ccc(OC)c(OC)c4o3)nc2s1 | 3 | 20 | – | –
COc1cc(OCc2ccccc2OCc2ccccc2)c2cc(-c3cn4nc(OC)sc4n3)oc2c1 | 22 | 94 | 3.2 | –
COc1cc(OCc2ccccc2OC)c2cc(-c3cn4nc(OC)sc4n3)oc2c1 | 28 | 82 | 19 | –
CC(C)Oc1nn2cc(-c3cc4ccccc4o3)nc2s1 | – | – | 760 | –
CCOc1nn2cc(-c3cc4ccccc4o3)nc2s1 | 37 | 57 | 67 | –
COc1cc(OCc2ccccc2)c2cc(-c3cn4nc(OC)sc4n3)oc2c1 | – | – | – | bioavailability [4]: 27%
COc1cc(OCc2cccc(CCc3ccccc3)c2)c2cc(-c3cn4nc(OC)sc4n3)oc2c1 | 68 | 99 | 2.4 | –
COc1cc(OCc2ccc(OCc3ccccc3)cc2)c2cc(-c3cn4nc(OC)sc4n3)oc2c1 | 84 | 88 | 1.3 | –

Compound | remaining at 10 min [1] [%] | remaining at 10 min [2] [%] | IC50 [3] [nM] | other results
CCc1nn2cc(-c3cc4ccccc4o3)nc2s1 | 3 | 30 | 38 | –
COc1ccc(COc2cc(OC)cc3oc(-c4cn5nc(OC)sc5n4)cc23)cc1 | 64 | 73 | 1.6 | –
COc1nn2cc(-c3cc4c(OC)cccc4o3)nc2s1 | 42 | 40 | 7.6 | –
COc1cc(OCc2cccc(C(F)(F)F)c2)c2cc(-c3cn4nc(OC)sc4n3)oc2c1 | 79 | 93 | 3.1 | –
COc1cc(OCc2cccc(COc3ccccc3)c2)c2cc(-c3cn4nc(OC)sc4n3)oc2c1 | 64 | 86 | 3.2 | –
COc1cc(OCCOc2ccccc2)c2cc(-c3cn4nc(OC)sc4n3)oc2c1 | 36 | 65 | 0.81 | –
COc1cc(OCc2ccccc2C(F)(F)F)c2cc(-c3cn4nc(OC)sc4n3)oc2c1 | – | – | 3.4 | –
CSc1nn2cc(-c3cc4ccccc4o3)nc2s1 | 4 | 25 | 11 | half-life ([5]; liver microsomes): 5.4 min
COc1nn2cc(-c3cc4ccccc4o3)nc2s1 | 31 | – | 4 | Stability [2]: 80%; t1/2 [5]: 6.9 min
COc1nn2cc(-c3cc4c(OC)ccc(OC)c4o3)nc2s1 | 28 | 55 | – | –
COc1cc(OCc2cccc(Sc3ccccc3)c2)c2cc(-c3cn4nc(OC)sc4n3)oc2c1 | 45 | 80 | 0.89 | –
COc1cc(OCc2ccccc2Cl)c2cc(-c3cn4nc(OC)sc4n3)oc2c1 | 78 | 95 | 2.3 | –
COc1cc(OC)c2cc(-c3cn4nc(OC)sc4n3)oc2c1 | 70 | – | – | clearance [6]: 33 mL/min/kg; Stability [2]: 86%; half-life [7]: 192 min; t1/2 [5]: 17 min; bioavailability [4]: 1%; half-life [8]: 22 min
COc1ccc2oc(-c3cn4nc(OC)sc4n3)cc2c1 | 38 | 30 | – | –
COc1cc(OCc2ccc(Cl)cc2)c2cc(-c3cn4nc(OC)sc4n3)oc2c1 | – | – | 11 | –
COc1cc(OCc2ccc(C(F)(F)F)cc2)c2cc(-c3cn4nc(OC)sc4n3)oc2c1 | 90 | 79 | 4.3 | –
COc1cc(OCc2cccc(O)c2)c2cc(-c3cn4nc(OC)sc4n3)oc2c1 | 49 | 97 | 3.1 | –
COc1nn2cc(-c3cc4cccc(OC)c4o3)nc2s1 | 11 | 25 | 2.8 | –
COc1nn2cc(-c3cc4c(OCc5ccccc5)cccc4o3)nc2s1 | 75 | 85 | 24 | –
COc1cc(OCCc2ccccc2)c2cc(-c3cn4nc(OC)sc4n3)oc2c1 | 43 | 89 | 1.1 | –
CCSc1nn2cc(-c3cc4ccccc4o3)nc2s1 | 35 | 45 | 2900 | –
